PubChem BioAssay AID463185 (Molecular Libraries Program, Specialized Chemistry Center, …, 2010)
Active and inactive are the calls of the source.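 The calls were made as follows: active = IC50 at or below 10 µM; inactive = the rest.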

Tested on: HeLa UbG76V-GFP reporter degradation, GFP imaging
Test: inhibitors of p97-dependent reporter degradation, dose response, imaging, human cells (AID 463185)
In short: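 Assay system – UbG76V-GFP reporter HeLa cells · Buffer or medium – 2.5% FBS medium plus cycloheximide 50 µg/mL · Reagent – MG132 4 µM pretreatment for reporter buildup before chase · Incubation – 1 h MG132, chase read 70–170 min · Measured by – cell imaging of GFP fluorescence, mean of about 500 cells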

| Compound | IC50 |
| --- | --- |
| Cc1c(Cl)cccc1Nc1nc(N)nc(CCl)n1 | 5.9 µM |
| N#C/C(=C(\O)COC(=O)CCC(=O)c1ccc2c(c1)OCCO2)c1nc2ccccc2[nH]1 | 6.3 µM |
| COc1ccccc1Nc1nc(N)nc(CCl)n1 | 21 µM (inactive) |
| COc1cccc(Nc2nc(N)nc(CCl)n2)c1 | 23 µM (inactive) |
| COc1ccccc1CNc1nc(NCc2ccccc2)c2ccccc2n1 | 4.8 µM |
| COc1ccc(CNc2nc(NCc3ccccc3)c3ccccc3n2)cc1 | 3.3 µM |
| Clc1ccc(CNc2nc(NCc3ccccc3)c3ccccc3n2)cc1 | 3.3 µM |
| Cc1cccc(C)c1OCC(=O)OC/C(O)=C(/C#N)c1nc2ccccc2[nH]1 | 15 µM (inactive) |
| Brc1cccc(CNc2nc(NCc3ccccc3)c3ccccc3n2)c1 | 1.3 µM |
| Brc1ccccc1CNc1nc(NCc2ccccc2)c2ccccc2n1 | 6.7 µM |
| Clc1ccc(CNc2nc(NCc3ccccc3)c3ccccc3n2)cc1Cl | 4.6 µM |
| CC(C)c1ccc(Nc2nc(N)nc(CCl)n2)cc1 | 14 µM (inactive) |
| Nc1nc(CCl)nc(N(c2ccccc2)c2ccccc2)n1 | 10 µM |
| Cc1ccc(CNc2nc(NCc3ccccc3)c3ccccc3n2)cc1 | 2.4 µM |
| Cc1cc(C)cc(OCC(=O)OC/C(O)=C(/C#N)c2nc3ccccc3[nH]2)c1 | 13 µM (inactive) |
| Fc1cccc(CNc2nc(NCc3ccccc3)c3ccccc3n2)c1 | 1.1 µM |
| Nc1nc(CCl)nc(Nc2cccc3ccccc23)n1 | 14 µM (inactive) |
| CCc1ccc(Nc2nc(N)nc(CCl)n2)cc1 | 18 µM (inactive) |
| Clc1ccccc1CNc1nc(NCc2ccccc2)c2ccccc2n1 | 4.1 µM |
| FC(F)(F)c1ccc(CNc2nc(NCc3ccccc3)c3ccccc3n2)cc1 | 2.5 µM |
| Cc1ccc(Nc2nc(N)nc(CCl)n2)cc1 | 26 µM (inactive) |
| Fc1ccc(CNc2nc(NCc3ccccc3)c3ccccc3n2)cc1 | 2.8 µM |
| Cc1cccc(Nc2nc(N)nc(CCl)n2)c1C | 27 µM (inactive) |
| N#C/C(=C(\O)COC(=O)C1COc2ccccc2O1)c1nc2ccccc2[nH]1 (stereo not drawn) | 10 µM |

| Compound | IC50 |
| --- | --- |
| c1ccc(CNc2nc(NCc3ccccc3)c3ccccc3n2)cc1 | 2.3 µM |
| Nc1nc(CCl)nc(Nc2ccc(F)cc2)n1 | 31 µM (inactive) |
| N#C/C(=C(\O)COC(=O)COc1cccc(Br)c1)c1nc2ccccc2[nH]1 | 5.9 µM |
| CCCOc1ccc(C(=O)CCC(=O)OC/C(O)=C(/C#N)c2nc3ccccc3[nH]2)cc1 | 6.1 µM |
| Cc1cc(OCC(=O)OC/C(O)=C(/C#N)c2nc3ccccc3[nH]2)ccc1Cl | 16 µM (inactive) |
| N#C/C(=C(\O)COC(=O)c1ccccc1Cc1ccccc1)c1nc2ccccc2[nH]1 | 3.4 µM |
| Fc1ccccc1CNc1nc(NCc2ccccc2)c2ccccc2n1 | 3.4 µM |
| N#C/C(=C(\O)COC(=O)CNc1ccc(C(F)(F)F)cc1[N+](=O)[O-])c1nc2ccccc2[nH]1 | 6.5 µM |
| N#C/C(=C(\O)COC(=O)COc1ccc(Cl)cc1)c1nc2ccccc2[nH]1 | 2.6 µM |
| Nc1nc(CCl)nc(Nc2ccc(Cl)c(Cl)c2)n1 | 5.7 µM |
| Nc1nc(CCl)nc(Nc2ccc(Oc3ccccc3)cc2)n1 | 3.7 µM |
| FC(F)(F)c1cc(CNc2nc(NCc3ccccc3)c3ccccc3n2)ccc1Cl | 4.6 µM |
| COc1cc([N+](=O)[O-])ccc1Nc1nc(N)nc(CCl)n1 | 22 µM (inactive) |
| Nc1nc(CCl)nc(N2CCCc3ccccc32)n1 | 17 µM (inactive) |
| Clc1cccc(CNc2nc(NCc3ccccc3)c3ccccc3n2)c1 | 3.7 µM |
| CCc1nc2ccccc2n1CC(=O)OC/C(O)=C(/C#N)c1nc2ccccc2[nH]1 | 7.2 µM |
| Nc1nc(CCl)nc(N2CCc3ccccc32)n1 | 10.4 µM (inactive) |
| CN(c1ccccc1)c1nc(N)nc(CCl)n1 | 31 µM (inactive) |
| Nc1nc(Nc2cccc(Cl)c2)nc(C(Cl)Cl)n1 | 13 µM (inactive) |
| COc1cccc(CNc2nc(NCc3ccccc3)c3ccccc3n2)c1 | 1.7 µM |
| Cc1ccccc1CNc1nc(NCc2ccccc2)c2ccccc2n1 | 10 µM |
| Brc1ccc(CNc2nc(NCc3ccccc3)c3ccccc3n2)cc1 | 6.7 µM |
| Cc1cccc(CNc2nc(NCc3ccccc3)c3ccccc3n2)c1 | 4.1 µM |
| Nc1nc(CCl)nc(Nc2ccc(Cl)cc2)n1 | 8 µM |
